{"source": "ChEMBL document CHEMBL3745671", "about": "“Discovery of N-[5-(6-Chloro-3-cyano-1-methyl-1H-indol-2-yl)-pyridin-3-ylmethyl]-ethanesulfonamide, a Cortisol-Sparing CYP11B2 Inhibitor that Lowers Aldosterone in Human Subjects” (J Med Chem, 2015)", "key": {"Homo sapiens [1]": {"tested_on": "Homo sapiens", "assay": "Dose normalized AUCtau in healthy human at 200 mg/kg, po bid", "assay_type": "ADME, organism-based", "settings": "in vivo", "summary_of_the_method": "(§1)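 Double-blind, randomized, placebo-controlled study in healthy male and female volunteers aged 18-63 on a restricted sodium/potassium diet. Oral bid doses of 30, 60, 100 or 200 mg, drug:placebo 5:2. N per dose 10–17. AUCtau, Cmax and median Tmax reported; dose-normalized values are AUCtau/dose and Cmax/dose.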"}, "[2]": {"assay": "Equilibrium solubility of the compound in buffer at pH 6.8", "assay_type": "physicochemical", "summary_of_the_method": "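Equilibrium solubility measured in buffer at pH 6.8.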"}, "Homo sapiens [3]": {"tested_on": "Homo sapiens", "assay": "Dose normalized AUCtau in healthy human at 60 mg/kg, po bid", "assay_type": "ADME, organism-based", "settings": "in vivo", "summary_of_the_method": "as §1"}, "Homo sapiens [4]": {"tested_on": "Homo sapiens", "assay": "Dose normalized AUCtau in healthy human at 100 mg/kg, po bid", "assay_type": "ADME, organism-based", "settings": "in vivo", "summary_of_the_method": "as §1"}, "Homo sapiens [5]": {"tested_on": "Homo sapiens", "assay": "Toxicity in human assessed as increase in urinary 11-deoxycortisol level at 30 to 200 mg/kg, po bid measured over 24 hrs", "assay_type": "organism-based, Urine", "settings": "in vivo, in the assay text read “30 to 200 mg” for “30 to 200 mg/kg”", "summary_of_the_method": "(§2)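 Healthy male and female volunteers, 18-63 years, restricted sodium/potassium diet; double-blind randomized placebo-controlled, oral 30, 60, 100 or 200 mg bid (drug:placebo 5:2).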"}, "Homo sapiens [6]": {"tested_on": "Homo sapiens", "assay": "Decrease in plasma aldosterone level in po dosed human administered as bid measured over 24 hrs", "assay_type": "functional, organism-based", "summary_of_the_method": "as §2"}, "[7]": {"assay": "Tmax in healthy human at 200 mg/kg, po bid", "assay_type": "ADME, organism-based", "settings": "in vivo", "summary_of_the_method": "as §1"}, "Plasma [8]": {"tested_on": "Plasma", "assay": "Drug uptake in plasma of chair-trained chronically cannulated cynomolgus monkey model at 0.03 to 3 mg/kg, po compound administered followed by ACTH challenge for 3 hrs measured at 24 hrs by LC/MS/MS analysis", "assay_type": "ADME, organism-based, Macaca fascicularis", "settings": "in vivo", "summary_of_the_method": "(§3)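 Conscious chair-trained, chronically cannulated male cynomolgus monkeys; vascular access port via Huber needle. Baseline blood (heparin) before dosing; methylcellulose suspension po at 0.03, 0.1, 0.3 or 3 mg/kg (n=3/dose) or vehicle (n=6, same animals). ACTH(1–24) 3000 ng/kg iv 3 h post-dose; sampling 0.125–1 h post-ACTH, up to 8 h, and 23.5 and 24 h. Aldosterone and cortisol by RIA; drug by LC/MS/MS (LLOQ 0.26 nmol/L, lower values set to zero).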"}, "[9]": {"assay": "Half life in rat liver microsomes after 30 mins by LC/MS/MS analysis", "assay_type": "ADME"}, "[10]": {"assay": "Cmax in healthy human at 30 mg/kg, po bid", "assay_type": "ADME, organism-based", "parameters": "dose 30 mg/kg, route oral", "settings": "in vivo", "summary_of_the_method": "as §1"}, "Homo sapiens [11]": {"tested_on": "Homo sapiens", "assay": "Decrease in plasma aldosterone level in human at 200 mg/kg, po bid measured over 24 hrs", "assay_type": "functional", "settings": "in the assay text read “200 mg” for “200 mg/kg”", "summary_of_the_method": "as §2"}, "Cynomolgus monkey [12]": {"tested_on": "Cynomolgus monkey", "assay": "Decrease in ACTH-stimulated plasma cortisol level of chair-trained chronically cannulated cynomolgus monkey model at 0.03 to 3 mg/kg, po compound administered followed by ACTH challenge for 24 hrs by LC/MS/MS analysis", "assay_type": "functional, organism-based", "settings": "Macaca fascicularis", "summary_of_the_method": "as §3"}, "[13]": {"assay": "Cmax in healthy human at 100 mg/kg, po bid", "assay_type": "ADME, organism-based", "parameters": "dose 100 mg/kg, route oral", "settings": "in vivo", "summary_of_the_method": "as §1"}, "[14]": {"assay": "Cmax in healthy human at 200 mg/kg, po bid", "assay_type": "ADME, organism-based", "parameters": "dose 200 mg/kg, route oral", "settings": "in vivo", "summary_of_the_method": "as §1"}, "Plasma [15]": {"tested_on": "Plasma", "assay": "Drug uptake in plasma of po dosed chair-trained chronically cannulated cynomolgus monkey model compound administered followed by ACTH challenge for 3 hrs measured up to 8 hrs post challenge by LC/MS/MS analysis", "assay_type": "ADME, organism-based, Macaca fascicularis", "settings": "in vivo", "summary_of_the_method": "as §3"}, "Homo sapiens [16]": {"tested_on": "Homo sapiens", "assay": "Dose normalized Cmax in healthy human at 30 mg/kg, po bid", "assay_type": "ADME, organism-based", "settings": "in vivo", "summary_of_the_method": "as §1"}, "Homo sapiens [17]": {"tested_on": "Homo sapiens", "assay": "Dose normalized Cmax in healthy human at 100 mg/kg, po bid", "assay_type": "ADME, organism-based", "settings": "in vivo", "summary_of_the_method": "as §1"}, "[18]": {"assay": "Half life in human liver microsomes after 30 mins by LC/MS/MS analysis", "assay_type": "ADME"}, "Cynomolgus monkey [19]": {"tested_on": "Cynomolgus monkey", "assay": "Decrease in ACTH-stimulated plasma aldosterone level in chair-trained chronically cannulated cynomolgus monkey model at 3 mg/kg, po compound administered followed by ACTH challenge for 3 hrs measured by radioimmunoassay", "parameters": "scale not given: the % may be the effect or the level left"}, "[20]": {"assay": "Clearance in continuous angiotensin-2 infusion Sprague-Dawley rat model at 3 mg/kg, po and 1 mg/kg, iv", "assay_type": "ADME, organism-based", "settings": "in vivo"}, "[21]": {"target": "T1, Cytochrome P450 11B2, mitochondrial (Rattus norvegicus, UniProt P30099)", "T1 sequence (P30099 whole entry)": "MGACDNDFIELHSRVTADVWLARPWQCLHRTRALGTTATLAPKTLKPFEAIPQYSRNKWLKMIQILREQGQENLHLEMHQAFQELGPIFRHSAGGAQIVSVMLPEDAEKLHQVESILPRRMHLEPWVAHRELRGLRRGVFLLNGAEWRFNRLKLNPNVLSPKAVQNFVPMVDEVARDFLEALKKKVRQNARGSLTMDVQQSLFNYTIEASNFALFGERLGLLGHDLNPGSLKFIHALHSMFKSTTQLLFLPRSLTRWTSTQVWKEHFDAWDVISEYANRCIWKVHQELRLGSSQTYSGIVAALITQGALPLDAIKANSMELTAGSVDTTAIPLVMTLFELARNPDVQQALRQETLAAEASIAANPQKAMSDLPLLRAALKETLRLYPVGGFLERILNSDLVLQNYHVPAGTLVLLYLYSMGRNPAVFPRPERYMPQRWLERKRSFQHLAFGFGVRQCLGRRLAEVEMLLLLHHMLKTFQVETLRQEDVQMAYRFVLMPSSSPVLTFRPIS", "assay": "Inhibition of recombinant rat CYP11B2 using 11-deoxycorticosterone as substrate after 2 hrs by scintillation proximity assay"}, "Homo sapiens [22]": {"tested_on": "Homo sapiens", "assay": "Decrease in urinary aldosterone excretion in human at 200 mg/kg, po bid measured over 24 hrs", "assay_type": "functional, Urine", "settings": "in the assay text read “200 mg” for “200 mg/kg”", "summary_of_the_method": "as §2"}, "[23]": {"assay": "Cmax in healthy human at 60 mg/kg, po bid", "assay_type": "ADME, organism-based", "parameters": "dose 60 mg/kg, route oral", "settings": "in vivo", "summary_of_the_method": "as §1"}, "[24]": {"assay": "AUC (0 to 24 hrs) in continuous angiotensin 2 infusion Sprague-Dawley rat model at 3 mg/kg, po", "assay_type": "ADME, organism-based", "parameters": "time < 24 hr, dose 3 mg/kg, route oral", "settings": "in vivo", "summary_of_the_method": "(§4)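 Male Sprague Dawley rats, 200–300 g. IV: 0.3 mg/1 mL/kg (free base) slow injection via jugular vein, n=2. Oral gavage at 1 mg/5 mL/kg or 3 mg/5 mL/kg in solution, n=3. Jugular catheter blood at 5 min (iv only), 0.25–8 h into EDTA; plasma after protein precipitation with acetonitrile containing internal standard, HPLC-MS; noncompartmental parameters.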"}, "Homo sapiens [25]": {"tested_on": "Homo sapiens", "assay": "Decrease in urinary aldosterone excretion in po dosed human administered as bid measured over 24 hrs", "assay_type": "functional, organism-based", "settings": "Urine", "summary_of_the_method": "as §2"}, "Cynomolgus monkey [26]": {"tested_on": "Cynomolgus monkey", "assay": "Decrease in plasma cortisol level in chair-trained chronically cannulated cynomolgus monkey model measured after 24 hrs […]", "assay_type": "functional, organism-based", "settings": "Macaca fascicularis", "summary_of_the_method": "as §3"}, "[27]": {"assay": "Half life in continuous angiotensin 2 infusion Sprague-Dawley rat model at 3 mg/kg, po and 1 mg/kg, iv", "assay_type": "ADME, organism-based", "settings": "in vivo"}, "[28]": {"assay": "Tmax in healthy human at 100 mg/kg, po bid", "assay_type": "ADME, organism-based", "settings": "in vivo", "summary_of_the_method": "as §1"}, "[29]": {"assay": "Oral bioavailability in continuous angiotensin 2 infusion Sprague-Dawley rat model at 3 mg/kg", "assay_type": "ADME, organism-based", "settings": "in vivo", "summary_of_the_method": "as §4"}, "Homo sapiens [30]": {"tested_on": "Homo sapiens", "assay": "Dose normalized Cmax in healthy human at 200 mg/kg, po bid", "assay_type": "ADME, organism-based", "settings": "in vivo", "summary_of_the_method": "as §1"}, "[31]": {"assay": "Tmax in healthy human at 60 mg/kg, po bid", "assay_type": "ADME, organism-based", "settings": "in vivo", "summary_of_the_method": "as §1"}, "[32]": {"assay": "Inhibition of CYP11B2 in cynomolgus monkey adrenal homogenates assessed as inhibition of aldosterone secretion", "assay_type": "tissue-based, Macaca fascicularis", "summary_of_the_method": "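Cynomolgus monkey adrenal homogenates, with 11-DOC as substrate; aldosterone secretion inhibition determined as IC50.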"}}, "note": "pIC50: −log10 of the molar value. Calls of active or inactive are those of the source. No cut-off for these calls is given here.", "data": [{"compound": "CCS(=O)(=O)NCc1cncc(-c2c(C#N)c3ccc(Cl)cc3n2C)c1", "values": [{"measurement": "AUC/dose", "setting": "Homo sapiens [1]", "value": 10.9, "unit": "ng·h/mL/mg"}, {"measurement": "solubility thermodynamic", "setting": "[2]", "value": "< 5", "unit": "µM"}, {"measurement": "AUC/dose", "setting": "Homo sapiens [3]", "value": 17.1, "unit": "ng·h/mL/mg"}, {"measurement": "AUC/dose", "setting": "Homo sapiens [4]", "value": 12.7, "unit": "ng·h/mL/mg"}, {"measurement": "Activity", "setting": "Homo sapiens [5]", "value": "Non-toxic"}, {"measurement": "Activity", "setting": "Homo sapiens [6]", "value": "Dose-dependent effect"}, {"measurement": "Tmax", "setting": "[7]", "value": 4, "unit": "h"}, {"measurement": "Drug uptake", "setting": "Plasma [8]", "value": "Active"}, {"measurement": "half-life", "setting": "[9]", "value": 0.467, "unit": "h"}, {"measurement": "Cmax", "setting": "[10]", "value": 117, "unit": "ng/mL"}, {"measurement": "%max", "setting": "Homo sapiens [11]", "value": 70, "unit": "%"}, {"measurement": "Activity", "setting": "Cynomolgus monkey [12]", "value": "inactive"}, {"measurement": "Cmax", "setting": "[13]", "value": 173, "unit": "ng/mL"}, {"measurement": "Cmax", "setting": "[14]", "value": 306, "unit": "ng/mL"}, {"measurement": "Drug uptake", "setting": "Plasma [15]", "value": "Dose-dependent effect"}, {"measurement": "Cmax/dose", "setting": "Homo sapiens [16]", "value": 3.9, "unit": "ng/mL"}, {"measurement": "Cmax/dose", "setting": "Homo sapiens [17]", "value": 1.7, "unit": "ng/mL"}, {"measurement": "half-life", "setting": "[18]", "value": 1.28, "unit": "h"}, {"measurement": "Activity", "setting": "Cynomolgus monkey [19]", "value": 95, "unit": "%"}, {"measurement": "clearance", "setting": "[20]", "value": 18, "unit": "mL/min/kg"}, {"measurement": "pIC50", "setting": "[21]", "value": 4.56}, {"measurement": "%max", "setting": "Homo sapiens [22]", "value": 70, "unit": "%"}, {"measurement": "Cmax", "setting": "[23]", "value": 173, "unit": "ng/mL"}, {"measurement": "AUC(0-t) at 24 h", "setting": "[24]", "value": 5.79, "unit": "µM·h"}, {"measurement": "Activity", "setting": "Homo sapiens [25]", "value": "Dose-dependent effect"}, {"measurement": "Activity", "setting": "Cynomolgus monkey [26]", "value": "inactive"}, {"measurement": "half-life", "setting": "[27]", "value": 1.1, "unit": "h"}, {"measurement": "Tmax", "setting": "[28]", "value": 4, "unit": "h"}, {"measurement": "bioavailability", "setting": "[29]", "value": 84, "unit": "%"}, {"measurement": "Cmax/dose", "setting": "Homo sapiens [30]", "value": 1.5, "unit": "ng/mL"}, {"measurement": "Tmax", "setting": "[31]", "value": 3, "unit": "h"}, {"measurement": "pIC50", "setting": "[32]", "value": 8.00}]}]}
